Screening results from PubChem.
Only some compounds are listed: those with a hit (about 2.7% of all), similar ones and a draw of the others.
CSN deneddyl inh: inhibitors of CSN-mediated cullin deneddylation, primary screen, biochemical, fluorescence polarization, uHTS. inhibition, % at 12.5 µM. Purified CSN, SCF-Nedd8-OG deneddylation. AID 651999, 2013. 0.38% of 360,000 active;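 active means pattern-corrected inhibition above about 35%, with an unprinted fluorescence ratio check between 0.5 and 1.5, limit read from the data, passing the limit was not always enough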;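 further: 0% = enzyme with substrate and 100% = substrate without enzyme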
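Test system: purified human Csn5 enzyme expressed in HEK293T cells. Amount: 0.24 nM enzyme. Reagent: SCFSkp2-Nedd8OG substrate at 10 nM final. Schedule: 90 min incubation of compound, enzyme and substrate at room temperature. Detection: fluorescence polarization. Read-out: % inhibition of substrate cleavage by Csn5.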
PP1 counter: PP1-alpha phosphatase inhibitors, primary screen, counter-screen for PP5 inhibitor project, biochemical, fluorescence, OMFP substrate, single point; Serine/threonine-protein phosphatase PP1-alpha catalytic subunit (Homo sapiens), P62136; purified PP1alpha; inhibition, % at 6.7 µM; 0.9% of 320,000 active;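 active means inhibition above the mean inhibition of all tested compounds plus 3 SD, computed separately for each screening campaign, cut at about 15% in these data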
Target sequence (P62136 whole entry, looked up): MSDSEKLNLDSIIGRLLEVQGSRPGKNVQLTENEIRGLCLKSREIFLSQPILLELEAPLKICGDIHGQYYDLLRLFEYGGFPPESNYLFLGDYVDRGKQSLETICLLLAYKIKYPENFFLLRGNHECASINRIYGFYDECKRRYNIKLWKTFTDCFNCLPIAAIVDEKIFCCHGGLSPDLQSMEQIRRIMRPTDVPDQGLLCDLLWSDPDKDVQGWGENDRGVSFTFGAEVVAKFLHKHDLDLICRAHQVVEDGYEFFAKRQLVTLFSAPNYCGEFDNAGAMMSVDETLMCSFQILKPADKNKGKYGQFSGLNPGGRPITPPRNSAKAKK
Rpn11 block: Rpn11 (PSMD14) deubiquitinase inhibitors, primary screen, biochemical, fluorescence polarization, uHTS; AID 588493, 2011; 0.59% of 360,000 active; human 26S proteasome, Ub4-pepOG fluorescence polarization; 20S core pre-blocked with epoxomicin; inhibition, % at 20 µM; 26S proteasome non-ATPase regulatory subunit 14 (Homo sapiens), O00487;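 active means inhibition at 20 µM, scaled to each plate's controls, above about 33%, limit read from the data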
NadD block: inhibitors of S. aureus NadD, primary screen, biochemical, colorimetric, uHTS. purified NadD enzyme, colorimetric absorbance read-out. inhibition, % at 20 µM. 0.78% of 360,000 active; in the data active means inhibition above about 26%
HNF4A DNA FP: change in binding of human HNF4A to DNA, primary screen, biochemical, fluorescence polarization, FITC-DNA. Hepatocyte nuclear factor 4-alpha (Homo sapiens), P41235. 1 h. activity change, % at 10 µM. 0.3% of 360,000 active. AID 1224865, 2016; in the data active means activity change above about 30%, passing the limit was not always enough
TPT1 inh: Candida albicans TPT1 enzyme inhibitors, primary screen, biochemical, fluorescence polarization; AID 1962, 2009; tRNA 2'-phosphotransferase TPT1 (Candida albicans SC5314); 0.81% of 300,000 active; recombinant caTPT1, FP RNA substrate dephosphorylation; inhibition, % at 5 µM;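 active means inhibition above the mean of all tested compounds plus 3 SD, set per screening campaign, cut at about 24% in these data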;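 further: plate controls were DMSO alone for no effect and ferristatin control at 100 nM for full effect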
Rpn11 inh conf: Rpn11 (PSMD14) deubiquitinase inhibitors, confirmation, biochemical, fluorescence polarization, single concentration; shares compounds with Rpn11 block; purified human 26S proteasome, Ub4-pepOG fluorescence polarization; proteasome pretreated with epoxomicin; inhibition, % at 20 µM; 29% of 1,900 active; AID 602318, 2012
MMP-2 counter: MMP-2 enzyme inhibition, confirmation, counter-screen for RPN11 inhibitor project, biochemical, fluorescence, single concentration; shares compounds with Rpn11 block; recombinant MMP-2, FRET peptide cleavage fluorescence; inhibition, % at 20 µM; 4% of 1,900 active; AID 602330, 2012;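 further: human MMP-2 activated beforehand with APMA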
Thrombin FP: bovine thrombin protease inhibition, confirmation, counter-screen for Rpn11 inhibitor project, biochemical, fluorescence polarization, single concentration; inhibition, % at 20 µM; shares compounds with Rpn11 block; bovine thrombin cleavage of Ub4-pepOG; 13% of 1,900 active;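 active means mean inhibition at least 40% at 20 µM, or signal 3 deviations below plate average, so some actives read negative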;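 further: plate controls were thrombin with DMSO for no effect and buffer wells lacking thrombin for full effect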
The depositor's hits bear a star. Unless noted, no stated cut-off is given here; in the data, active means inhibition above about 40%; inactive means the rest.

CNC(=O)c1ccc(NC(=O)Cc2ccc(S(=O)(=O)N3CCOCC3)s2)cc1 was read as CSN deneddyl inh -4.9, PP1 counter 3.7, Rpn11 block 2.3, NadD block -3.1, HNF4A DNA FP 2.2 and TPT1 inh -0.9.
`O=C(Nc1nc(-c2ccc(F)c(F)c2)cs1)Nc1ccc(F)cc1F` gave CSN deneddyl inh 1.8, PP1 counter 4.6, Rpn11 block 56.5*, NadD block 6.6, HNF4A DNA FP 10.1, TPT1 inh 0.9, Rpn11 inh conf 78.8*, MMP-2 counter -36.9 and Thrombin FP -13.1.
`CCC1CCCCN1C(=O)COC(=O)c1cc(C)nc2ccccc12` (centres undefined) gave CSN deneddyl inh 2.2, PP1 counter -2.8, Rpn11 block 5.6, NadD block 5.3 and HNF4A DNA FP -3.0.
Screening FC(F)Sc1ccc(NC(=S)NC2CCC(NC(=S)Nc3ccc(SC(F)F)cc3)CC2)cc1 (centres undefined) returned CSN deneddyl inh 6.8, PP1 counter -6.7, Rpn11 block 142.9*, NadD block 6.3, HNF4A DNA FP 21.6, TPT1 inh -4.5, Rpn11 inh conf 9.4, MMP-2 counter 20.8 and Thrombin FP -0.7.
Screening Nc1ncnc(Sc2ccc(Cl)cc2)c1[N+](=O)[O-] returned CSN deneddyl inh -4.2, PP1 counter -2.6, Rpn11 block 44.4*, NadD block 1.4, HNF4A DNA FP 3.8, TPT1 inh -0.7, Rpn11 inh conf 0.7, MMP-2 counter 28.4 and Thrombin FP 8.0.
`COc1ccc(-c2csc(NC(=O)C3CCN(C(=O)c4ccc(F)cc4)CC3)n2)cc1OC` gave CSN deneddyl inh 0.0, PP1 counter -2.7, Rpn11 block 4.6, NadD block 1.8, HNF4A DNA FP 4.0 and TPT1 inh 0.0.
`COc1ccc2c(c1)Cc1sc(NC(=O)c3ccco3)nc1-2` gave CSN deneddyl inh 24.0, PP1 counter -1.6, Rpn11 block 152.1*, NadD block -2.5, HNF4A DNA FP 1.3, TPT1 inh -3.7, Rpn11 inh conf -4.9, MMP-2 counter -31.1 and Thrombin FP -8.8.
For CCOC(=O)c1c(NC(=O)COC(=O)c2ccc(O)cc2)sc(C(=O)N(C)C)c1C the results were CSN deneddyl inh -3.8, PP1 counter 2.2, Rpn11 block 8.9, NadD block -0.4, HNF4A DNA FP 1.9 and TPT1 inh -0.6.
For CC(=O)c1cccc(N2C(=NC(=O)C3CCCCC3)SC3CS(=O)(=O)CC32)c1 (centres undefined) the results were CSN deneddyl inh -3.0, PP1 counter -2.5, Rpn11 block -0.4, NadD block 6.0, HNF4A DNA FP 2.9 and TPT1 inh -1.9.
